Results taken from ChEMBL document CHEMBL3046733, “Comparative toxicity of selected organophosphate insecticides against resistant and susceptible clones of the greenbug, Schizaphis graminum (Homoptera: aphididae)” (J Agric Food Chem, 2000).
Values after ≈ are worked out from the molar mass of the structure shown.

Columns and labels:
[1] = target: Acetylcholinesterase (Schizaphis graminum) (UniProt Q9BMJ1); assay: Resistance index, ratio of bimolecular rate constant Ki for AChE in rganophosphate-resistant clone of Schizaphis graminum OR2 to bimolecular rate constant Ki for AChE in organophosphate-susceptible clone of Schizaphis graminum OSS
Chain of Acetylcholinesterase (Schizaphis graminum) (Q9BMJ1 as listed by the source): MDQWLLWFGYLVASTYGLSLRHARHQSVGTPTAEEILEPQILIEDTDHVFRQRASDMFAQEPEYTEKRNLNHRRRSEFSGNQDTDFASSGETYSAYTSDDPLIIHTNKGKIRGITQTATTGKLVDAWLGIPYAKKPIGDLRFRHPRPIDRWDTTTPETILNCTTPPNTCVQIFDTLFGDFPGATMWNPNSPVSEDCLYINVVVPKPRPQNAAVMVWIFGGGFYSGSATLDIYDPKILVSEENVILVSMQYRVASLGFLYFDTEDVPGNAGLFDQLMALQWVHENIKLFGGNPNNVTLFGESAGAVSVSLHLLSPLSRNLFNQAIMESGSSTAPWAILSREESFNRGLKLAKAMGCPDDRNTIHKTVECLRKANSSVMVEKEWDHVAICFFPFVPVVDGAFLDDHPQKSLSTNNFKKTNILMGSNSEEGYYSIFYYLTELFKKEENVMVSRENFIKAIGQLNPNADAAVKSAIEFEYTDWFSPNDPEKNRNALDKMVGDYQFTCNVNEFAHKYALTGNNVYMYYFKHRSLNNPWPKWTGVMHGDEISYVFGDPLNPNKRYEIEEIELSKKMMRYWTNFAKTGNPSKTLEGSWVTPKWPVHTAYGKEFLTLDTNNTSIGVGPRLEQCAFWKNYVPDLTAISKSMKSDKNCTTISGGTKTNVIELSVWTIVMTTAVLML

[2] = target: Acetylcholinesterase (Schizaphis graminum) (UniProt Q9BMJ1); assay: Resistance index, ratio of bimolecular rate constant Ki for AChE in rganophosphate-resistant clone of Schizaphis graminum OR1 to bimolecular rate constant Ki for AChE in organophosphate-susceptible clone of Schizaphis graminum OSS
Acetylcholinesterase [3] = target: T1, Acetylcholinesterase (Schizaphis graminum, UniProt Q9BMJ1); assay: Inhibition of AChE in organophosphate-resistant clone of Schizaphis graminum OR2 adult or last-instar nymphs homogenates assessed as bimolecular rate constant pre-incubated with compound for 2 min at 25 degC before addition of ATC and DTNB solution
T1 sequence (Q9BMJ1 whole entry): as the sequence (Q9BMJ1 as listed by the source) above
How it was run: (§1)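 Clones mass-reared on whole sorghum plants (hybrid NC+ 160) at 25 ± 2 °C with a 16:8 h L/D photoperiod. Greenbug AChE was preincubated with an organophosphate oxon inhibitor for 2 min at 25 °C. Residual AChE activity was then measured as a percentage of an inhibitor-free control.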

Acetylcholinesterase [4] = target: T1, Acetylcholinesterase; assay: Inhibition of AChE in organophosphate-resistant clone of Schizaphis graminum OR1 adult or last-instar nymphs homogenates assessed as bimolecular rate constant pre-incubated with compound for 2 min at 25 degC before addition of ATC and DTNB solution; how it was run: as §1
Acetylcholinesterase [5] = target: T1, Acetylcholinesterase; assay: Inhibition of AChE in organophosphate-susceptible clone of Schizaphis graminum OSS adult or last-instar nymphs homogenates assessed as bimolecular rate constant pre-incubated with compound for 2 min at 25 degC before addition of ATC and DTNB solution; how it was run: as §1
Schizaphis graminum [6] = assay: Resistance index, ratio of LC50 for organophosphate-resistant clone of Schizaphis graminum OR2 adult or last-instar nymphs to LC50 for organophosphate-susceptible clone of Schizaphis graminum OSS adult or last-instar nymphs; format: functional; parameters: reference not given here
Schizaphis graminum [7] = assay: Resistance index, ratio of LC50 for organophosphate-resistant clone of Schizaphis graminum OR1 adult or last-instar nymphs to LC50 for organophosphate-susceptible clone of Schizaphis graminum OSS adult or last-instar nymphs; format: functional; parameters: reference not given here
Schizaphis graminum [8] = assay: Insecticidal activity against organophosphate-resistant clone of Schizaphis graminum OR2 adult or last-instar nymphs assessed as insect mortality after 8 hr; format: functional; details: OR2, 8 h
Schizaphis graminum [9] = assay: Insecticidal activity against organophosphate-resistant clone of Schizaphis graminum OR1 adult or last-instar nymphs assessed as insect mortality after 8 hr; format: functional; details: OR1, 8 h
Schizaphis graminum [10] = assay: Insecticidal activity against organophosphate-susceptible clone of Schizaphis graminum OSS adult or last-instar nymphs assessed as insect mortality after 8 hr; format: functional

Row | SMILES | Ratio [1] | Ratio [2] | Ki (Acetylcholinesterase [3]) | Ki (Acetylcholinesterase [4]) | Ki (Acetylcholinesterase [5]) | RatioLC50 (Schizaphis graminum [6]) | RatioLC50 (Schizaphis graminum [7]) | LC50 (Schizaphis graminum [8]) | LC50 (Schizaphis graminum [9]) | LC50 (Schizaphis graminum [10])
1 | CCOP(=O)(OCC)SCCSCC [demeton S] | 1.3 | 1.3 | 2.68 M⁻¹ min⁻¹ | 2.62 M⁻¹ min⁻¹ | 3.45 M⁻¹ min⁻¹ |  |  |  |  | 
2 | CNC(=O)CSP(=O)(OC)OC [Omethoate] | 3.5 | 3.8 | 1.33 M⁻¹ min⁻¹ | 1.24 M⁻¹ min⁻¹ | 4.62 M⁻¹ min⁻¹ | 30.6 | 38.9 | 6.28 µg/mL (≈ 29.5 µM) | 8.01 µg/mL (≈ 37.6 µM) | 0.21 µg/mL (≈ 0.985 µM)
3 | CCOP(=S)(OCC)SCCSCC [DISULFOTON] |  |  |  |  |  | 93.7 | 39.6 | 15.1 µg/mL (≈ 55 µM) | 6.37 µg/mL (≈ 23.2 µM) | 0.16 µg/mL (≈ 0.583 µM)
4 | CCSCCSP(=O)(OC)OC [demeton-S-methyl] |  |  | 4.35 M⁻¹ min⁻¹ | 4.11 M⁻¹ min⁻¹ | 6.04 M⁻¹ min⁻¹ |  |  |  |  | 
5 | CCOP(=O)(OCC)Oc1ccc([N+](=O)[O-])cc1 [PARAOXON] | 2 | 1.8 | 0.72 M⁻¹ min⁻¹ | 0.81 M⁻¹ min⁻¹ | 1.42 M⁻¹ min⁻¹ |  |  |  |  | 
6 | COP(=O)(OC)Oc1ccc([N+](=O)[O-])cc1 [DIMETHYL 4-NITROPHENYL PHOSPHATE] | 2.2 | 2.1 | 1.3 M⁻¹ min⁻¹ | 1.35 M⁻¹ min⁻¹ | 2.9 M⁻¹ min⁻¹ |  |  |  |  | 
7 | COP(=S)(OC)Oc1ccc([N+](=O)[O-])cc1 [METHYL PARATHIONE] |  |  |  |  |  | 41.3 | 11.1 | 1.27 µg/mL (≈ 4.83 µM) | 0.34 µg/mL (≈ 1.29 µM) | 0.031 µg/mL (≈ 0.118 µM)
8 | CCOP(=S)(OCC)Oc1nc(Cl)c(Cl)cc1Cl [CHLORPYRIFOS] |  |  |  |  |  | 53.8 | 10.6 | 1.96 µg/mL (≈ 5.59 µM) | 0.39 µg/mL (≈ 1.11 µM) | 0.036 µg/mL (≈ 0.103 µM)
9 | CCOP(=S)(OCC)Oc1ccc([N+](=O)[O-])cc1 [PARATHION] |  |  |  |  |  | 326.9 | 40.8 | 64.8 µg/mL (≈ 222 µM) | 8.07 µg/mL (≈ 27.7 µM) | 0.2 µg/mL (≈ 0.687 µM)
